{"data": "Published values of several laboratories", "note": "Each line is one published result; the experiments were not run side by side."}
{"Compound": "Cc1ccnc2c1NC(=O)c1cccnc1N2C1CC1", "organism": "Human immunodeficiency virus 1", "assay": "viral replication", "system": "human PBMC", "setting": "clinical isolate", "endpoint": "IC90", "value": "242 nM"}
{"Compound": "CC(C)CN(C[C@@H](O)[C@H](Cc1ccccc1)NC(=O)O[C@H]1CO[C@H]2OCC[C@H]21)S(=O)(=O)c1ccc(N)cc1", "organism": "Human immunodeficiency virus 1", "assay": "viral replication, inhibitor", "system": "MT2", "endpoint": "IC50", "value": "1.6 nM"}
{"Compound": "COC(=O)c1cc(-c2cccc(NC(=O)Nc3c(C)cccc3C)c2)on1", "organism": "Mycolicibacterium fortuitum", "assay": "microbial growth, broth dilution", "system": "ATCC6841", "setting": "48 h", "endpoint": "MIC", "value": "> 64 µg/mL"}
{"Compound": "CC(C)Nc1cccnc1N1CCN(C(=O)c2cc3cc(NS(C)(=O)=O)ccc3[nH]2)CC1", "organism": "Human immunodeficiency virus 1", "assay": "viral replication, inhibitor", "system": "human PBMC", "setting": "clinical isolate", "endpoint": "IC90", "value": "57.6 nM"}
{"Compound": "COC(=O)c1cc(-c2ccc(NC(=O)Nc3ccc(Cl)c(Cl)c3)cc2)on1", "organism": "Mycolicibacterium fortuitum", "assay": "microbial growth, broth dilution", "system": "ATCC6841", "setting": "48 h", "endpoint": "MIC", "value": "> 64 µg/mL"}
{"Compound": "CC(C)CN(C[C@@H](O)[C@H](Cc1ccccc1)NC(=O)O[C@H]1CO[C@H]2OCC[C@H]21)S(=O)(=O)c1ccc(B(O)O)cc1", "organism": "Human immunodeficiency virus 1", "assay": "viral replication, inhibitor", "system": "MT2", "endpoint": "IC50", "value": "49 nM"}
{"Compound": "CC(C)CN(C[C@@H](O)[C@H](Cc1ccccc1)NC(=O)O[C@H]1CO[C@H]2OCC[C@H]21)S(=O)(=O)c1ccc(N)cc1", "organism": "Human immunodeficiency virus 1", "assay": "viral replication", "system": "T-lymphoid", "endpoint": "IC50", "value": "1.6 nM"}
{"Compound": "CC[C@H](C)C[C@H](C)CCCCCCCCC(=O)N[C@H]1C[C@@H](O)[C@@H](NCCN)NC(=O)[C@@H]2[C@@H](O)CCN2C(=O)[C@H]([C@H](O)CCN)NC(=O)[C@H]([C@H](O)[C@@H](O)c2ccc(O)cc2)NC(=O)[C@@H]2C[C@@H](O)CN2C(=O)[C@H]([C@@H](C)O)NC1=O", "organism": "Clavispora lusitaniae", "assay": "microbial growth, broth dilution", "system": "MY1396", "endpoint": "MIC", "value": "0.25 µg/mL"}
